ChEMBL document CHEMBL3046450, “Pyrrole- and dihydropyrrole-fused neonicotinoids: design, synthesis, and insecticidal evaluation” (2013)
Values after ≈ are worked out from the molar mass of the structure shown.

Legend:
Aphis craccivora [1] = assay: Insecticidal activity against Aphis craccivora (cowpea aphid) assessed as mortality at 500 mg/l; assay type: functional
Summary of the method: (§1)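 Compounds dissolved in DMF, then diluted with water containing Triton X-100 (0.1 mg L−1) to test concentrations of 500.0, 250.0 and 125.0 mg L−1, plus others; mortality of cowpea aphids was scored.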

Aphis craccivora [2] = assay: Insecticidal activity against Aphis craccivora (cowpea aphid) assessed as mortality; assay type: functional; summary of the method: as §1

CCOc1c([N+](=O)[O-])c(N(CC)Cc2ccc(Cl)nc2)n(C)c1C showed an Activity (Aphis craccivora [1]) of 84%.
For CCCOc1c([N+](=O)[O-])c(N(CC)Cc2ccc(Cl)nc2)n(C)c1C, the Activity (Aphis craccivora [1]) was 77%.
CCCCOC1C([N+](=O)[O-])=C2N(Cc3ccc(Cl)nc3)CCN2C1(C)OCCCC (stereo unspecified) showed an LC50 (Aphis craccivora [2]) of 3.4 µg/mL (≈ 7.75 µM) and an Activity (Aphis craccivora [1]) of 100%.
With CC1C(=O)C([N+](=O)[O-])=C2N(Cc3ccc(Cl)nc3)CCN21 (stereo unspecified) the LC50 (Aphis craccivora [2]) was 43.5 µg/mL (≈ 141 µM) and the Activity (Aphis craccivora [1]) was 100%.
Work on CC12OCCOC1C([N+](=O)[O-])=C1N(Cc3ccc(Cl)nc3)CCN12 (stereo unspecified) yielded an LC50 (Aphis craccivora [2]) of 10 µg/mL (≈ 28.3 µM) and an Activity (Aphis craccivora [1]) of 100%.
CC12OCCCOC1C([N+](=O)[O-])=C1N(Cc3ccc(Cl)nc3)CCN12 (stereo unspecified) showed an LC50 (Aphis craccivora [2]) of 11.1 µg/mL (≈ 30.3 µM) and an Activity (Aphis craccivora [1]) of 100%.
CC12OCCCCOC1C([N+](=O)[O-])=C1N(Cc3ccc(Cl)nc3)CCN12 (stereo unspecified) was tested, and the LC50 (Aphis craccivora [2]) was 14.8 µg/mL (≈ 38.9 µM) and the Activity (Aphis craccivora [1]) was 100%.
With COc1c([N+](=O)[O-])c2n(c1C)CCN2Cc1ccc(Cl)nc1 the LC50 (Aphis craccivora [2]) was 14.6 µg/mL (≈ 45.2 µM) and the Activity (Aphis craccivora [1]) was 100%.
CCOc1c([N+](=O)[O-])c2n(c1C)CCN2Cc1ccc(Cl)nc1 showed an LC50 (Aphis craccivora [2]) of 37.3 µg/mL (≈ 111 µM) and an Activity (Aphis craccivora [1]) of 100%.
CCCOc1c([N+](=O)[O-])c2n(c1C)CCN2Cc1ccc(Cl)nc1 showed an LC50 (Aphis craccivora [2]) of 24.5 µg/mL (≈ 69.8 µM) and an Activity (Aphis craccivora [1]) of 100%.
With CCCCOc1c([N+](=O)[O-])c2n(c1C)CCN2Cc1ccc(Cl)nc1 the LC50 (Aphis craccivora [2]) was 39.5 µg/mL (≈ 108 µM) and the Activity (Aphis craccivora [1]) was 100%.
CCN(Cc1ccc(Cl)nc1)C1=C([N+](=O)[O-])C(OC)C(C)(O)N1C (stereo unspecified) gave an Activity (Aphis craccivora [1]) of 21.6%.
With CCOC1C([N+](=O)[O-])=C(N(CC)Cc2ccc(Cl)nc2)N(C)C1(C)O (stereo unspecified) the Activity (Aphis craccivora [1]) was 29.7%.
CCCOC1C([N+](=O)[O-])=C(N(CC)Cc2ccc(Cl)nc2)N(C)C1(C)O (stereo unspecified) gave an Activity (Aphis craccivora [1]) of 19%.
CCN(Cc1ccc(Cl)nc1)C1=C([N+](=O)[O-])C(OC(C)C)C(C)(O)N1C (stereo unspecified) gave an Activity (Aphis craccivora [1]) of 21.2%.
For CCCCOC1C([N+](=O)[O-])=C(N(CC)Cc2ccc(Cl)nc2)N(C)C1(C)O (stereo unspecified), the Activity (Aphis craccivora [1]) was 16.4%.
In the case of CCN(Cc1ccc(Cl)nc1)c1c([N+](=O)[O-])c(OC)c(C)n1C, the Activity (Aphis craccivora [1]) is reported as 91%.
Compound CC1(O)C(O)C([N+](=O)[O-])=C2N(Cc3ccc(Cl)nc3)CCN21 (stereo unspecified) has an LC50 (Aphis craccivora [2]) of 2 µg/mL (≈ 6.12 µM) and an Activity (Aphis craccivora [1]) of 100%.
COC1C([N+](=O)[O-])=C2N(Cc3ccc(Cl)nc3)CCN2C1(C)OC (stereo unspecified) gave an LC50 (Aphis craccivora [2]) of 0.7 µg/mL (≈ 1.97 µM) and an Activity (Aphis craccivora [1]) of 100%.
CCOC1C([N+](=O)[O-])=C2N(Cc3ccc(Cl)nc3)CCN2C1(C)OCC (stereo unspecified) gave an LC50 (Aphis craccivora [2]) of 0.6 µg/mL (≈ 1.57 µM) and an Activity (Aphis craccivora [1]) of 100%.
With CCCOC1C([N+](=O)[O-])=C2N(Cc3ccc(Cl)nc3)CCN2C1(C)OCCC (stereo unspecified) the LC50 (Aphis craccivora [2]) was 0.8 µg/mL (≈ 1.95 µM) and the Activity (Aphis craccivora [1]) was 100%.
For O=[N+]([O-])/N=C1\NCCN1Cc1ccc(Cl)nc1 [IMIDACLOPRID], the LC50 (Aphis craccivora [2]) was 8.9 µg/mL (≈ 34.8 µM) and the Activity (Aphis craccivora [1]) was 100%.
